Calls of active or inactive are those of the source. The rule behind the calls is not given here.
What was measured:
Felis catus [1] = assay: Effect on 2 Hz stimulation of right cardioaccelerator nerve-induced positive chronotropic response in cat assessed as potentiation of change in heart rate up to 3.3 umol/kg, iv; assay type: functional, organism-based
[2] = In vivo antagonist activity at dopamine receptor in pigeon assessed as inhibition of apomorphine-induced pecking behavior administered intramuscularly for 15 mins prior to apomorphine-challenge measured after 1 hr; assay type: functional; settings: Columbidae, im
Summary of the method: (§1)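 Pigeons were pretreated im with compound 15 min before im apomorphine hydrochloride (1.6 μmol/kg), and pecking frequency was quantified. Five pigeons per dose, three antagonist doses spaced at 0.3 log intervals.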

Canis familiaris [3] = assay: In vivo antagonist activity at dopamine receptor in sc dosed mongrel dog assessed as inhibition of apomorphine-induced emesis pretreated for 15 mins followed by apomorphine-challenge measured after 1 hr; assay type: functional; settings: Canis lupus familiaris
Summary of the method: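 Dogs were given compound sc 15 min before sc apomorphine hydrochloride (100 μg/kg). Emesis frequency over 1 h was compared with the apomorphine control value in the same dogs.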

[4] = In vivo antagonist activity at dopamine receptor in pigeon assessed as inhibition of apomorphine-induced pecking behavior administered intramuscularly for 15 mins prior to apomorphine-challenge measured after 1 hr relative to control; assay type: functional, Columbidae; summary of the method: as §1
Canis familiaris [5] = assay: In vivo agonist activity at dopamine receptor in mongrel dog assessed as induction of emesis up to 5 mg/kg, sc after 1 hr; assay type: functional, organism-based; design: dose 5 mg/kg; settings: Canis lupus familiaris
Summary of the method: (§2)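 Mongrel dogs, five per dose, with doses spaced at 0.3 log intervals and given sc. Emetic episodes were counted for 1 h after dosing. Apomorphine hydrochloride served as reference standard.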

Felis catus [6] = species: Felis catus; assay: Effect on 2 Hz transmural stimulation of right atrium-induced positive chronotropic response in cat assessed as concentration required for 50% potentiation of change in heart rate; assay type: functional, Cardiac atrium
Summary of the method: (§3)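 Isolated cat right atria in Feigan's solution under transmural field stimulation: 2 Hz, 5 ms pulses, maximal voltage, 10 s trains every 5 min, activating adrenergic terminals. After control heart-rate increases were established, compound was added to the bath and its effect was read 5 min later. Estimated ID50 or 50%-potentiation concentration in μM.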

Felis catus [7] = assay: Effect on 2 Hz stimulation of right cardioaccelerator nerve-induced positive chronotropic response in iv dosed cat assessed as concentration required for 50% potentiation of change in heart rate; assay type: functional
Mus musculus = assay: Hypothermic activity in mouse assessed as decrease in rectal temperature at 10 mg/kg, sc measured every 15 mins; assay type: functional; settings: route subcutaneous
Canis familiaris [8] = assay: Toxicity in sc dosed mongrel dog assessed as behavioral changes; assay type: organism-based, Canis lupus familiaris; settings: in vivo
Felis catus [9] = assay: Effect on 2 Hz stimulation of right cardioaccelerator nerve-induced positive chronotropic response in cat assessed as potentiation of change in heart rate up to 3.5 umol/kg, iv; assay type: functional, organism-based
Canis familiaris [10] = assay: In vivo agonist activity at dopamine receptor in sc dosed mongrel dog assessed as induction of emesis after 1 hr relative to apomorphine; assay type: functional, Canis lupus familiaris; summary of the method: as §2
Felis catus [11] = assay: Effect on 2 Hz stimulation of right cardioaccelerator nerve-induced positive chronotropic response in iv dosed cat assessed as inhibition of change in heart rate in presence of haloperidol; assay type: functional, organism-based
Summary of the method: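 Cat right cardioaccelerator nerve preparation with 2 Hz stimulation and heart-rate response recorded. Haloperidol (100 μg/kg) was given iv before the iv test compound, then inhibition of the nerve-evoked heart-rate increase was assessed.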

Felis catus [12] = species: Felis catus; assay: Effect on 2 Hz transmural stimulation of right atrium-induced positive chronotropic response in cat assessed as inhibition of change in heart rate; assay type: functional, Cardiac atrium; summary of the method: as §3
Felis catus [13] = assay: Effect on 2 Hz stimulation of right cardioaccelerator nerve-induced positive chronotropic response in iv dosed cat assessed as concentration required for 50% inhibition of change in heart rate; assay type: functional
Columbidae = assay: In vivo agonist activity at dopamine receptor in pigeon assessed as induction of pecking behavior administered intramuscularly after 1 hr; assay type: functional, organism-based
Summary of the method: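 Pigeons were given compound intramuscularly, and pecking frequency was recorded for 1 h afterwards. Apomorphine hydrochloride served as reference standard.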

Row | SMILES | Activity (Felis catus [1]) | ED50 [2] [µmol/kg] | ED50 (Canis familiaris [3]) [µmol/kg] | fold change (FC) [4] | Activity (Canis familiaris [5]) | Activity (Felis catus [6]) [µM] | Activity (Felis catus [7]) | T (Mus musculus) [°C] | Activity (Canis familiaris [8]) | Activity (Felis catus [9]) | fold change (FC) (Canis familiaris [10]) | inhibition (Felis catus [11]) | ID50 (Felis catus [12]) | Activity (Felis catus [13]) [µmol/kg] | Activity (Columbidae)
1 | Br.CN1CCC[C@@H]2c3ccc(O)cc3CC[C@@H]21 | inactive | 16.5 | 10 | 0.1 | inactive | 3.9 | <=3.3 umol/Kg | 2.3 | Non-toxic | – | – | – | – | – | –
2 | COc1ccc2c(c1OC)CC[C@H]1[C@@H]2CCCN1C (relative stereo) | – | 1.7 | – | 1 | inactive | – | – | – | Non-toxic | – | – | – | – | – | –
3 | COc1ccc2c(c1OC)CC[C@H]1[C@H]2CCCN1C (relative stereo) | – | 15.1 | – | 0.11 | inactive | – | – | – | Non-toxic | – | – | – | – | – | –
4 | CN1CCC[C@@H]2c3ccccc3CC[C@@H]21 (relative stereo) | – | 2.7 | 8.8 | 0.61 | inactive | 1.6 | <=3.5 umol/Kg | 1.6 | Non-toxic | inactive | – | – | – | – | –
5 | CN1CCC[C@H]2c3ccccc3CC[C@@H]21 (relative stereo) | – | 2.2 | 4.1 | 0.74 | inactive | 7.8 | <=3.5 umol/Kg | 2.6 | Non-toxic | inactive | – | – | – | – | –
6 | Br.CN1CCC[C@@H]2c3cccc(O)c3CC[C@@H]21 (relative stereo) | – | 3.8 | 6 | 0.44 | inactive | – | >3.3 µmol/kg | 0 | Non-toxic | – | – | – | – | – | –
7 | Br.CN1CCC[C@H]2c3cccc(O)c3CC[C@@H]21 (relative stereo) | – | 2.2 | – | 0.76 | – | – | – | 1.4 | Non-toxic | – | 0.03 | inactive | 1 ×10⁻¹ microM | >2.1 | –
8 | Br.CN1CCC[C@H]2c3ccc(O)cc3CC[C@@H]21 (relative stereo) | inactive | 9 | 4.3 | 0.18 | inactive | 12.7 | <=3.3 umol/Kg | 2.4 | Non-toxic | – | – | – | – | – | –
9 | Br.CN1CCC[C@@H]2c3ccc(O)c(O)c3CC[C@@H]21 (relative stereo) | – | 8.3 | – | 0.2 | – | – | – | 1.6 | – | – | 0.02 | inactive | 4.7 ×10⁻² microM | 0.59 | –
10 | Br.CN1CCC[C@H]2c3ccc(O)c(O)c3CC[C@@H]21 (relative stereo) | – | – | – | – | – | – | – | 4.4 | – | – | 6.1 | inactive | 3.2 ×10⁻³ microM | 0.0052 | –
11 | CN1CCc2cccc3c2[C@H]1Cc1ccc(O)c(O)c1-3.CN1CCc2cccc3c2[C@H]1Cc1ccc(O)c(O)c1-3.Cl.Cl.O [APOMORPHINE HYDROCHLORIDE] | – | – | – | – | – | – | – | 3.6 | Non-toxic | – | – | – | – | – | Active

— ChEMBL document CHEMBL3272132, “Centrally acting emetics. 10. Rigid dopamine congeners derived from octahydrobenzo[f]quinoline” (J Med Chem, 1976)
